Tests used:
Format in all cases: functional
Spodoptera frugiperda [1] = test: Insecticidal activity against 5 day old second instar larvae of Spodoptera frugiperda (fall armyworm) measured after 48 hr topical administration
How it was run: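 Topical application to second instar larvae, 1 μL per insect in acetone (control: acetone alone). About 300 mg of artificial diet supplied 1 h after application. Mortality counted at 48 h. Five replicates. Single-sample screens of mixtures were run at 2000 mg L-1, with means compared by Tukey test (P ≤ 0.05). LD50 from log dose probit lines, with Abbott correction for control mortality.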

Spodoptera frugiperda [2] = test: Insecticidal activity against pupal phase Spodoptera frugiperda (fall armyworm) assessed as mortality at 1 mg/kg compound administration with artificial diet (reference value: 13.3%)
How it was run: (§1)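 Ingestion assay on first instar larvae (1 day old), 30 per treatment and per control. Compound was dissolved in acetone, mixed with the diet's ascorbic acid (1.8 g), dried under vacuum at 40 °C, then incorporated into a bean/wheat germ artificial diet at 1-100 mg kg-1. Mortality recorded for the larval phase, the pupal phase and the total cycle.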

Spodoptera frugiperda [3] = test: Insecticidal activity against larval phase Spodoptera frugiperda (fall armyworm) assessed as mortality at 1 mg/kg compound administration with artificial diet (reference value: 6.66%); how it was run: as §1
Spodoptera frugiperda [4] = test: Insecticidal activity against Spodoptera frugiperda (fall armyworm) during total cycle assessed as mortality at 10 mg/kg compound administration with artificial diet (reference value: 13.3%); how it was run: as §1
Spodoptera frugiperda [5] = test: Insecticidal activity against pupal phase Spodoptera frugiperda (fall armyworm) assessed as mortality at 10 mg/kg compound administration with artificial diet (reference value: 13.3%); how it was run: as §1
Spodoptera frugiperda [6] = test: Insecticidal activity against larval phase Spodoptera frugiperda (fall armyworm) assessed as mortality at 10 mg/kg compound administration with artificial diet (reference value: 6.66%); how it was run: as §1
Spodoptera frugiperda [7] = test: Insecticidal activity against Spodoptera frugiperda (fall armyworm) during total cycle assessed as mortality at 50 mg/kg compound administration with artificial diet (reference value: 13.3%); how it was run: as §1
Spodoptera frugiperda [8] = test: Insecticidal activity against pupal phase Spodoptera frugiperda (fall armyworm) assessed as mortality at 50 mg/kg compound administration with artificial diet (reference value: 13.3%); how it was run: as §1
Spodoptera frugiperda [9] = test: Insecticidal activity against larval phase Spodoptera frugiperda (fall armyworm) assessed as mortality at 50 mg/kg compound administration with artificial diet (reference value: 6.66%); how it was run: as §1
Spodoptera frugiperda [10] = test: Insecticidal activity against Spodoptera frugiperda (fall armyworm) during total cycle assessed as mortality at 100 mg/kg compound administration with artificial diet (reference value: 13.3%); how it was run: as §1
Spodoptera frugiperda [11] = test: Insecticidal activity against pupal phase Spodoptera frugiperda (fall armyworm) assessed as mortality at 100 mg/kg compound administration with artificial diet (reference value: 13.3%); how it was run: as §1
Spodoptera frugiperda [12] = test: Insecticidal activity against larval phase Spodoptera frugiperda (fall armyworm) assessed as mortality at 100 mg/kg compound administration with artificial diet (reference value: 6.66%); how it was run: as §1
Spodoptera frugiperda [13] = test: Insecticidal activity against Spodoptera frugiperda (fall armyworm) during total cycle assessed as mortality at 1 mg/kg compound administration with artificial diet (reference value: 13.3%); how it was run: as §1

| SMILES | LD50 (Spodoptera frugiperda [1]) | mortality at 1 mg/kg (Spodoptera frugiperda [2]) | mortality at 1 mg/kg (Spodoptera frugiperda [3]) | mortality at 10 mg/kg (Spodoptera frugiperda [4]) | mortality at 10 mg/kg (Spodoptera frugiperda [5]) | mortality at 10 mg/kg (Spodoptera frugiperda [6]) | mortality at 50 mg/kg (Spodoptera frugiperda [7]) | mortality at 50 mg/kg (Spodoptera frugiperda [8]) | mortality at 50 mg/kg (Spodoptera frugiperda [9]) | mortality at 100 mg/kg (Spodoptera frugiperda [10]) | mortality at 100 mg/kg (Spodoptera frugiperda [11]) | mortality at 100 mg/kg (Spodoptera frugiperda [12]) | mortality at 1 mg/kg (Spodoptera frugiperda [13]) |
| --- | --- | --- | --- | --- | --- | --- | --- | --- | --- | --- | --- | --- | --- |
| O=C(c1ccc(OC(F)(F)F)cc1)N1CCCCC1 | 8.15 µg/mg |  |  |  |  |  |  |  |  |  |  |  |  |
| O=C(/C=C/c1ccc(OC(F)(F)F)cc1)N1CCCCC1 | 0.793 µg/mg | 61.4% | 65.8% | 86.6% | 48.6% | 63.3% | 93.3% | 69.4% | 73.3% | 86.6% | 75% | 55% | 83.3% |

From ChEMBL document CHEMBL3046318, “Synthesis of a combinatorial library of amides and its evaluation against the fall armyworm, Spodoptera frugiperda” (2011)
